Measured values from ChEMBL document CHEMBL1150302, “Aminoacyl-tRNA synthetase inhibitors as potent and synergistic immunosuppressants” (J Med Chem, 2008).
The source made the active and inactive calls. The calls are words filed in the database; no cut-off is given here.

Tests used:
[1] = system: PBMC; assay: Immunosuppressive activity against human PBMC assessed as inhibition of allogenic mixed lymphocyte reaction; assay type: functional, cell-based
In short: (§1)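 Responder cells taken from the Ficoll-plasma interface, washed three times (0.12 × 10⁶), cocultured for 6 days with mitomycin C-treated RPMI 1788 stimulator cells (0.045 × 10⁶) and compound in RPMI 1640 with 10% fetal calf serum. Pulsed after five days with 1 µCi methyl-³H thymidine, harvested 18 h later and counted. cpm converted to % inhibition versus compound-free MLR.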

[2] = system: PBMC; assay: Immunosuppressive activity against human PBMC assessed as inhibition of allogenic mixed lymphocyte reaction at 0.1 uM; assay type: functional; in short: as §1
[3] = system: PBMC; assay: Immunosuppressive activity against human PBMC assessed as inhibition of allogenic mixed lymphocyte reaction at 0.5 uM; assay type: functional; in short: as §1
[4] = system: PBMC; assay: Immunosuppressive activity against human PBMC assessed as inhibition of allogenic mixed lymphocyte reaction at 0.01 uM; assay type: functional; in short: as §1
[5] = system: PBMC; assay: Immunosuppressive activity against human PBMC assessed as inhibition of allogenic mixed lymphocyte reaction at 0.06 uM; assay type: functional; in short: as §1
[6] = system: PBMC; assay: Immunosuppressive activity against human PBMC assessed as inhibition of allogenic mixed lymphocyte reaction at 0.08 uM; assay type: functional; in short: as §1
[7] = system: PBMC; assay: Immunosuppressive activity against human PBMC assessed as inhibition of allogenic mixed lymphocyte reaction upto 10 uM; assay type: functional, cell-based; in short: as §1
[8] = system: PBMC; assay: Immunosuppressive activity against human PBMC assessed as inhibition of allogenic mixed lymphocyte reaction at 0.0008 uM; assay type: functional; in short: as §1
[9] = system: PBMC; assay: Immunosuppressive activity against human PBMC assessed as inhibition of allogenic mixed lymphocyte reaction at 0.0004 uM; assay type: functional; in short: as §1
[10] = system: PBMC; assay: Immunosuppressive activity against human PBMC assessed as inhibition of allogenic mixed lymphocyte reaction at 1.0 uM; assay type: functional; in short: as §1

SMILES	IC50 [1] [nM]	also measured
Nc1ncnc2c1ncn2[C@@H]1O[C@H](COS(=O)(=O)NC(=O)[C@@H](N)CS)[C@@H](O)[C@H]1O	400	
Nc1ncnc2c1ncn2[C@@H]1O[C@H](COS(=O)(=O)NC(=O)[C@H](Cc2ccccc2)NCc2ccccc2)[C@@H](O)[C@H]1O	200	inhibition at 0.1 µM [2]: 31.1%
CSCC[C@H](N)C(=O)NS(=O)(=O)OC[C@H]1O[C@@H](n2cnc3c(N)ncnc32)[C@H](F)[C@@H]1O	400	
Nc1ncnc2c1ncn2[C@@H]1CO[C@H](COS(=O)(=O)NC(=O)[C@H](Cc2ccccc2)NCc2ccccc2)[C@@H](O)[C@H]1O	80	
C[C@H](N)C(=O)NS(=O)(=O)OC[C@H]1OC[C@@H](n2cnc3c(N)ncnc32)[C@H](O)[C@@H]1O	300	inhibition at 0.5 µM [3]: 68%
Nc1ncnc2c1ncn2[C@@H]1O[C@H](COS(=O)(=O)NC(=O)[C@@H]2CCCN2)[C@@H](O)[C@H]1F	300	
NC(=O)CC[C@H](N)C(=O)NS(=O)(=O)OC[C@H]1O[C@@H](n2cnc3c(N)ncnc32)[C@H](O)[C@@H]1O	800	
Nc1ncnc2c1ncn2[C@@H]1O[C@H](COS(=O)(=O)NC(=O)[C@@H](N)Cc2c[nH]cn2)[C@@H](O)[C@H]1F	450	
Nc1ncnc2c1ncn2[C@@H]1O[C@H](COS(=O)(=O)NC(=O)[C@@H](N)CO)[C@@H](O)[C@H]1O	4800	
Nc1ncnc2c1ncn2[C@@H]1O[C@H](COS(=O)(=O)NC(=O)[C@@H](N)Cc2c[nH]c3ccccc23)[C@@H](O)[C@H]1O	500	inhibition at 0.5 µM [3]: 27.6%; inhibition at 0.1 µM [2]: 2.3%
C[C@@H](O)[C@H](N)C(=O)NS(=O)(=O)OC[C@H]1O[C@@H](n2cnc3c(N)ncnc32)[C@H](O)[C@@H]1O	5200	
N=C(N)NCCC[C@H](N)C(=O)NS(=O)(=O)OC[C@H]1O[C@@H](n2cnc3c(N)ncnc32)[C@H](O)[C@@H]1O	1000	
N=C(N)NCCC[C@H](N)C(=O)NS(=O)(=O)OC[C@H]1OC[C@@H](n2cnc3c(N)ncnc32)[C@H](O)[C@@H]1O	600	
C/C=C/C[C@@H](C)[C@@H](O)[C@H]1C(=O)N[C@@H](CC)C(=O)N(C)CC(=O)N(C)[C@@H](CC(C)C)C(=O)N[C@@H](C(C)C)C(=O)N(C)[C@@H](CC(C)C)C(=O)N[C@@H](C)C(=O)N[C@H](C)C(=O)N(C)[C@@H](CC(C)C)C(=O)N(C)[C@@H](CC(C)C)C(=O)N(C)[C@@H](C(C)C)C(=O)N1C [CYCLOSPORINE]		inhibition at 0.01 µM [4]: 32%; inhibition at 0.06 µM [5]: 65.7%; inhibition at 0.08 µM [6]: 75.2%
CSCC[C@H](N)C(=O)NS(=O)(=O)OC[C@H]1OC[C@@H](n2cnc3c(N)ncnc32)C[C@@H]1O	5500	
C[C@H](N)C(=O)NS(=O)(=O)OC[C@H]1O[C@@H](n2cnc3c(N)ncnc32)[C@H](O)[C@@H]1O [ALASA]	1700	inhibition at 0.5 µM [3]: 4.9%; inhibition at 0.1 µM [2]: 6.5%
C[C@H](N)C(=O)NS(=O)(=O)OC[C@H]1O[C@@H](n2cnc3c(N)ncnc32)[C@H](F)[C@@H]1O	400	
CC(C)C[C@H](N)C(=O)NS(=O)(=O)OC[C@H]1OC[C@@H](n2cnc3c(N)ncnc32)[C@H](O)[C@@H]1O	1000	
Nc1ncnc2c1ncn2[C@@H]1CO[C@H](COS(=O)(=O)NC(=O)[C@@H]2CCCN2)[C@@H](O)[C@H]1O	750	
C/C(=C\C(=O)OCCCCCCCCC(=O)O)C[C@@H]1OC[C@H](C[C@@H]2O[C@H]2[C@@H](C)[C@H](C)O)[C@@H](O)[C@H]1O		Activity [7]: inactive
CC(C)C[C@H](N)C(=O)NS(=O)(=O)OC[C@H]1O[C@@H](n2cnc3c(N)ncnc32)[C@H](O)[C@@H]1O [LEUSA]	1100	inhibition at 0.5 µM [3]: 16.3%; inhibition at 0.1 µM [2]: 16%
CCC[C@H](N)C(=O)NS(=O)(=O)OC[C@H]1O[C@@H](n2cnc3c(N)ncnc32)[C@H](O)[C@@H]1O	4700	
CC[C@H](C)[C@H](N)C(=O)NS(=O)(=O)OC[C@H]1O[C@@H](n2cnc3c(N)ncnc32)[C@H](O)[C@@H]1O	5600	
Nc1ncnc2c1ncn2[C@@H]1CO[C@H](COS(=O)(=O)NC(=O)[C@@H]2CCCN2)[C@@H](O)C1	2800	

SMILES	IC50 [1] [nM]	also measured
Nc1ncnc2c1ncn2[C@@H]1O[C@H](COS(=O)(=O)NC(=O)[C@@H]2CCCN2)[C@@H](O)[C@H]1O	700	inhibition at 0.5 µM [3]: 18.6%; inhibition at 0.1 µM [2]: -2.7%
CC[C@H](N)C(=O)NS(=O)(=O)OC[C@H]1O[C@@H](n2cnc3c(N)ncnc32)[C@H](O)[C@@H]1O	5500	
Nc1ncnc2c1ncn2[C@@H]1O[C@H](COS(=O)(=O)NC(=O)[C@@H](N)Cc2cnc[nH]2)[C@@H](O)[C@H]1O	1000	inhibition at 0.1 µM [2]: 12.4%
CO[C@H]1C[C@@H]2CC[C@@H](C)[C@@](O)(O2)C(=O)C(=O)N2CCCC[C@H]2C(=O)O[C@H]([C@H](C)C[C@@H]2CC[C@@H](O)[C@H](OC)C2)CC(=O)[C@H](C)/C=C(\C)[C@@H](O)[C@@H](OC)C(=O)[C@H](C)C[C@H](C)/C=C/C=C/C=C/1C [SIROLIMUS]		inhibition at 0.0008 µM [8]: 32.5%; inhibition at 0.0004 µM [9]: 13.1%
NCC(=O)NS(=O)(=O)OC[C@H]1O[C@@H](n2cnc3c(N)ncnc32)[C@H](O)[C@@H]1O	800	
Nc1ncnc2c1ncn2[C@@H]1O[C@H](COS(=O)(=O)NC(=O)[C@@H](N)CC(=O)O)[C@@H](O)[C@H]1O	2400	
Nc1ncnc2c1ncn2[C@@H]1O[C@H](COS(=O)(=O)NC(=O)[C@@H](N)CCC(=O)O)[C@@H](O)[C@H]1O	4900	
Nc1ncnc2c1ncn2[C@@H]1O[C@H](COS(=O)(=O)NC(=O)[C@@H]2CCN2)[C@@H](O)[C@H]1O	600	
CC(C)C[C@H](N)C(=O)NS(=O)(=O)OC[C@H]1OC[C@@H](n2cnc3c(N)ncnc32)C[C@@H]1O	6800	
CSCC[C@H](N)C(=O)NS(=O)(=O)OC[C@H]1O[C@@H](n2cnc3c(N)ncnc32)[C@H](O)[C@@H]1O	500	inhibition at 0.5 µM [3]: 28.4%
C=C(C)CC(N)C(=O)NS(=O)(=O)OC[C@H]1O[C@@H](n2cnc3c(N)ncnc32)[C@H](O)[C@@H]1O (mixture of isomers)	550	
CC(C)C[C@H](N)C(=O)NS(=O)(=O)OC[C@H]1O[C@@H](n2cnc3c(N)ncnc32)[C@H](F)[C@@H]1O	450	
NCCCC[C@H](N)C(=O)NS(=O)(=O)OC[C@H]1O[C@@H](n2cnc3c(N)ncnc32)[C@H](O)[C@@H]1O	1000	inhibition at 1 µM [10]: 67%
Nc1ncnc2c1ncn2[C@@H]1CO[C@H](COS(=O)(=O)NC(=O)[C@@H](N)Cc2c[nH]cn2)[C@@H](O)[C@H]1O	1200	
Nc1ncnc2c1ncn2[C@@H]1CO[C@H](COS(=O)(=O)NC(=O)[C@@H](N)Cc2c[nH]cn2)[C@@H](O)C1	6700	
NC(=O)C[C@H](N)C(=O)NS(=O)(=O)OC[C@H]1O[C@@H](n2cnc3c(N)ncnc32)[C@H](O)[C@@H]1O	300	
Nc1ncnc2c1ncn2[C@@H]1O[C@H](COS(=O)(=O)NC(=O)[C@@H]2CSCN2)[C@@H](O)[C@H]1O	550	
C[C@H](N)C(=O)NS(=O)(=O)OC[C@H]1OC[C@@H](n2cnc3c(N)ncnc32)C[C@@H]1O	5500	
Nc1ncnc2c1ncn2[C@@H]1O[C@H](COS(=O)(=O)NC(=O)[C@@H](N)Cc2ccc(O)cc2)[C@@H](O)[C@H]1O	5600	
CC(C)[C@H](N)C(=O)NS(=O)(=O)OC[C@H]1O[C@@H](n2cnc3c(N)ncnc32)[C@H](O)[C@@H]1O	5600	
Nc1ncnc2c1ncn2[C@@H]1O[C@H](COS(=O)(=O)NC(=O)[C@@H](N)Cc2ccccc2)[C@@H](O)[C@H]1O [PHESA]	1000	inhibition at 0.5 µM [3]: 53.4%; inhibition at 0.1 µM [2]: 10.7%
CSCC[C@H](N)C(=O)NS(=O)(=O)OC[C@H]1OC[C@@H](n2cnc3c(N)ncnc32)[C@H](O)[C@@H]1O	5200	
N=C(N)NCCC[C@H](N)C(=O)NS(=O)(=O)OC[C@H]1OC[C@@H](n2cnc3c(N)ncnc32)C[C@@H]1O	600	
